# Assay results from ChEMBL document CHEMBL1134845, “Syntheses and biological activities of a novel group of steroidal derived inhibitors for human Cdc25A protein phosphatase” (J Med Chem, 2001).
# What was measured:
# UO-31 [1] = experiment: Growth inhibitory activity was determined against UO-31 cancer cell line of renal cancer; type: functional; conditions: Homo sapiens
# Summary of the method: (§1)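 NCI 60 human tumour cell line screen run at the National Cancer Institute. Cell growth and viability read with the protein stain sulforhodamine B, which binds basic amino acids of cells left attached after washing. […] MG MID is the mean GI50 calculated over all panels.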
# SF-268 = experiment: Growth inhibitory activity was determined against SF-268 cancer cell line of CNS cancer; type: functional; conditions: Homo sapiens; summary of the method: as §1
# BT-549 (Homo sapiens) = experiment: Growth inhibitory activity was determined against BT-549 cancer cell line of Breast cancer; conditions: Homo sapiens, BT-549
# T47D = experiment: Growth inhibitory activity was determined against T-47D cancer cell line of Breast cancer; type: functional, Homo sapiens; conditions: Homo sapiens, T47D; summary of the method: as §1
# HT-29 = experiment: Growth inhibitory activity was determined against HT-29 cancer cell line colon cancer; type: functional, Homo sapiens; conditions: Homo sapiens, HT-29; summary of the method: as §1
# COLO 205 = experiment: Growth inhibitory activity was determined against COLO 205 cancer cell line colon cancer; type: functional, Homo sapiens; conditions: Homo sapiens, COLO 205; summary of the method: as §1
# 786-0 [2] = experiment: Growth inhibitory activity was determined against 786-0 cancer cell line of renal cancer; type: functional; conditions: Homo sapiens; summary of the method: as §1
# SF-539 = experiment: Growth inhibitory activity was determined against SF-539 cancer cell line of CNS cancer; type: functional; conditions: Homo sapiens; summary of the method: as §1
# NCI-H522 = experiment: Growth inhibitory activity was determined against NCI-H522 cancer cell line of non-small cell lung cancer; type: functional; conditions: Homo sapiens; summary of the method: as §1
# NCI-H23 = experiment: Growth inhibitory activity was determined against NCI-H23 cancer cell line of non-small cell lung cancer; type: functional, Homo sapiens; conditions: Homo sapiens, NCI-H23; summary of the method: as §1
# OVCAR-8 [3] = experiment: Growth inhibitory activity was determined against OVCAR-8 cancer cell lines of Ovarian cancer; type: functional; conditions: Homo sapiens; summary of the method: as §1
# OVCAR-3 [4] = experiment: Growth inhibitory activity was determined against OVCAR-3 cancer cell lines of Ovarian cancer; type: functional; conditions: Homo sapiens; summary of the method: as §1
# U-251 = experiment: Growth inhibitory activity was determined against U-251 cancer cell line of CNS cancer; type: functional; conditions: Homo sapiens; summary of the method: as §1
# PC-3 = experiment: Growth inhibitory activity was determined against PC-3 cancer cell line of Prostate cancer; type: functional; conditions: Homo sapiens; summary of the method: as §1
# NCI/ADR-RES = experiment: Growth inhibitory activity was determined against NCI/ADR-RES cancer cell line of Breast cancer; type: functional, Homo sapiens; conditions: Homo sapiens, NCI/ADR-RES; summary of the method: as §1
# SK-MEL-5 = experiment: Growth inhibitory activity was determined against SK-MEL-5 cancer cell line of melanoma; type: functional, Homo sapiens; conditions: Homo sapiens, SK-MEL-5; summary of the method: as §1
# A549 = experiment: Growth inhibitory activity was determined against A549/ATCC cancer cell line of non-small cell lung cancer; type: functional, Homo sapiens; conditions: Homo sapiens, A549; summary of the method: as §1
# SN12C [5] = experiment: Growth inhibitory activity was determined against SN12C cancer cell line of renal cancer; type: functional; conditions: Homo sapiens; summary of the method: as §1
# HCC 2998 = experiment: Growth inhibitory activity was determined against HCC2998 cancer cell line colon cancer; type: functional, Homo sapiens; conditions: Homo sapiens, HCC 2998; summary of the method: as §1
# LOX IMVI = experiment: Growth inhibitory activity was determined against LOX IMVI cancer cell line of melanoma; type: functional, Homo sapiens; conditions: Homo sapiens, LOX IMVI; summary of the method: as §1
# [6] = biological target: T1, M-phase inducer phosphatase 1 (Homo sapiens, UniProt P30304); experiment: Inhibitory activity tested against cell division cycle 25A (assay using p-nitro phenyl phosphate (pNPP) as substrate)
# T1 sequence (P30304 whole entry): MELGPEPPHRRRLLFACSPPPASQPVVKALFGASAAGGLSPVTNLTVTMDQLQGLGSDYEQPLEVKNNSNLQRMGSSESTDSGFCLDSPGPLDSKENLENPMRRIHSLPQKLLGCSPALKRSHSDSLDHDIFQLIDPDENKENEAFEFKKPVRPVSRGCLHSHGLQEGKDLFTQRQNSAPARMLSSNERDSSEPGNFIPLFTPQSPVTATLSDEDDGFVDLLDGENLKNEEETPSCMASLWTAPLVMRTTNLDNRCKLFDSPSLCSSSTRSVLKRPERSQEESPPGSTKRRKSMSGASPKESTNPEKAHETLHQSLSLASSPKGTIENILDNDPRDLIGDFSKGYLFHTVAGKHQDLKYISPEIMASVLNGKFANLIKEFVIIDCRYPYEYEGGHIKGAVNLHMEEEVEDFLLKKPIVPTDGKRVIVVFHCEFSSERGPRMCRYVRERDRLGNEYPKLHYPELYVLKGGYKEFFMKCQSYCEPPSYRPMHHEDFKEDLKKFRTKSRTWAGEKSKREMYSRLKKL
# [7] = biological target: T1, M-phase inducer phosphatase 1; experiment: (§2) Inhibitory activity tested against cell division cycle 25A (assay using fluorescein diphosphate (FDP) as substrate)
# Summary of the method: (§3)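 Recombinant human GST-Cdc25A fusion protein, each batch calibrated so that FDP was dephosphorylated linearly over 20 min. Fluorescein diphosphate was the substrate. Reactions ran 15 min at 25 °C in the dark and were stopped with sodium orthovanadate. IC50 came from at least two independent runs, each in triplicate.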
# [8] = biological target: T2, Receptor-type tyrosine-protein phosphatase C (Homo sapiens, UniProt P08575); experiment: Inhibitory activity tested against Human CD45 Phosphatase (assay using p-nitrophenyl phosphate (pNPP) as substrate)
# T2 sequence (P08575 whole entry): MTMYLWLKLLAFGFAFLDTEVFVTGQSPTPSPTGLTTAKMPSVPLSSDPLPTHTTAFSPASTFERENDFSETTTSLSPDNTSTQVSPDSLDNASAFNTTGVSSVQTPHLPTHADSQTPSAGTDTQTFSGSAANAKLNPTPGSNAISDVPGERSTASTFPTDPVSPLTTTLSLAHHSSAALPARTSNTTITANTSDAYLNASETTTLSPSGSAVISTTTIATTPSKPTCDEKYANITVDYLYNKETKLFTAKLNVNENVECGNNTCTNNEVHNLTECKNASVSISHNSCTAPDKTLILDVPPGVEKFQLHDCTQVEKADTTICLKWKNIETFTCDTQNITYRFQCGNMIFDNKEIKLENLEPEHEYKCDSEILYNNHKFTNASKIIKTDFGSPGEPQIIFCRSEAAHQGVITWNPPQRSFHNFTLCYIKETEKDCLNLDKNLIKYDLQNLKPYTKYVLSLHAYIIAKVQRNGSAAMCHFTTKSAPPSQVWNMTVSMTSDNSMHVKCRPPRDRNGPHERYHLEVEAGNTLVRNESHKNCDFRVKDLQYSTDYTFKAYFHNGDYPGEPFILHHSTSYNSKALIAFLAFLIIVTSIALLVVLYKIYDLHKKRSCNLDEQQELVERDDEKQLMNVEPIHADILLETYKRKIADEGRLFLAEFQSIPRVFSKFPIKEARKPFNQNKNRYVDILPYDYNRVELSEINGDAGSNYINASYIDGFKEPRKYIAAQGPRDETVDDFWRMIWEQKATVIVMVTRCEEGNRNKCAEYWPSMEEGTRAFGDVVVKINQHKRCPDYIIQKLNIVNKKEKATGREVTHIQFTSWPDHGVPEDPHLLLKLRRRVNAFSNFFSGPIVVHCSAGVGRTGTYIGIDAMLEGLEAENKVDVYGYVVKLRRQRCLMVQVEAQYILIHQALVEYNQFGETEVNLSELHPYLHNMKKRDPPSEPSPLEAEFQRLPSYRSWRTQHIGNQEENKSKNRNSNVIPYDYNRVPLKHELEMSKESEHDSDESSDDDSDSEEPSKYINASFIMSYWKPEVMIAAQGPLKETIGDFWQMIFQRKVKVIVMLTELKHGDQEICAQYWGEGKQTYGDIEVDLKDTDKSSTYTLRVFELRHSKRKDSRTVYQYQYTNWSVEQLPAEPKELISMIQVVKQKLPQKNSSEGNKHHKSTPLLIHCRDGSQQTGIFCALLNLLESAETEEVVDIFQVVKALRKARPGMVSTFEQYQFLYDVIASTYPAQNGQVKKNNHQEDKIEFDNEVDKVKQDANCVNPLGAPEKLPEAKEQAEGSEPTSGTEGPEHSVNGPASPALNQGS
# [9] = biological target: T3, M-phase inducer phosphatase 1 (Homo sapiens) (UniProt P30304); experiment: as §2; conditions: concentration not given here
# T3 sequence (whole entry): T1 sequence (P30304 whole entry)
# Summary of the method: as §3, with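 “orthovanadate. Fluorescein monophosphate was read at 485 nm excitation and 530 nm emission.” for “orthovanadate.”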
# SN12C [10] = experiment: Growth inhibitory activity was determined against SN12C cancer cell line of Renal cancer; type: functional; conditions: Homo sapiens; summary of the method: as §1
# UO-31 [11] = experiment: Growth inhibitory activity was determined against UO-31 cancer cell line of Renal cancer; type: functional; conditions: Homo sapiens; summary of the method: as §1
# 786-0 [12] = experiment: Growth inhibitory activity was determined against 786-0 cancer cell line of Renal cancer; type: functional; conditions: Homo sapiens; summary of the method: as §1
# OVCAR-3 [13] = experiment: Growth inhibitory activity was determined against OVCAR-3 cancer cell line of Ovarian cancer; type: functional; conditions: Homo sapiens; summary of the method: as §1
# OVCAR-8 [14] = experiment: Growth inhibitory activity was determined against OVCAR-8 cancer cell line of Ovarian cancer; type: functional; conditions: Homo sapiens; summary of the method: as §1
SMILES,GI50 (BT-549 (Homo sapiens)) [µM],GI50 (T47D) [µM],GI50 (HT-29) [µM],GI50 (COLO 205) [µM],GI50 (786-0 [2]) [µM],GI50 (NCI-H522) [µM],GI50 (NCI-H23) [µM],GI50 (U-251) [µM],GI50 (PC-3) [µM],GI50 (SK-MEL-5) [µM],GI50 (A549) [µM],GI50 (HCC 2998) [µM],IC50 [7] [µM],GI50 (OVCAR-3 [13]) [µM],GI50 (UO-31 [1]) [µM],GI50 (SF-268) [µM],GI50 (SF-539) [µM],GI50 (NCI/ADR-RES) [µM],GI50 (SN12C [5]) [µM],GI50 (LOX IMVI) [µM],other results
CC(C)CCCC(C)[C@H]1CC[C@H]2[C@H](CC(=O)O)[C@@H]([C@@]3(C)CC[C@@H](CC#N)O3)CC[C@]12C (stereo partly drawn),5.05,8.41,5.52,5.26,9.23,0.94,5.75,6.01,7.77,10.8,8.25,5.1,–,–,15.3,2.86,19.5,5.44,5.4,6.23,GI50 (OVCAR-8 [3]): 4.76 µM; GI50 (OVCAR-3 [4]): 5.66 µM
CC(C)CCC[C@@H](C)[C@H]1CC[C@H]2[C@@H]3CC[C@H]4C[C@@H](OC(=O)Nc5ccccc5)CC[C@]4(C)[C@H]3CC[C@]12C,–,–,–,–,–,–,–,–,–,–,–,–,–,–,–,–,–,–,–,–,inhibition [9]: 18%
CC(C)CCCC(C)[C@H]1CC[C@H]2[C@H](CC(=O)O)[C@@H](C(C)CCCCC#N)CC[C@]12C (stereo in doubt; 21),5.16,6.69,4.69,5.29,–,> 25,5.27,–,7.15,7.04,5.09,5.36,2.2,5.25,–,> 25,10.8,5.34,–,4.86,GI50 (SN12C [10]): 6.05 µM; GI50 (UO-31 [11]): 9.97 µM; GI50 (786-0 [12]): 8.45 µM; GI50 (OVCAR-8 [14]): 4.88 µM

# Second part, led by results:
GI50 (BT-549 (Homo sapiens)) [µM],GI50 (T47D) [µM],GI50 (HT-29) [µM],GI50 (COLO 205) [µM],GI50 (786-0 [2]) [µM],GI50 (NCI-H522) [µM],GI50 (NCI-H23) [µM],GI50 (U-251) [µM],GI50 (PC-3) [µM],GI50 (SK-MEL-5) [µM],GI50 (A549) [µM],GI50 (HCC 2998) [µM],IC50 [7] [µM],GI50 (OVCAR-3 [13]) [µM],SMILES,GI50 (UO-31 [1]) [µM],GI50 (SF-268) [µM],GI50 (SF-539) [µM],GI50 (NCI/ADR-RES) [µM],GI50 (SN12C [5]) [µM],GI50 (LOX IMVI) [µM],other results
–,–,–,–,–,–,–,–,–,–,–,–,1.1,–,CC(C)CCC[C@@H](C)[C@H]1CC[C@H]2[C@@H]3CC[C@H]4C[C@@H](OC(=S)S)CC[C@]4(C)[C@H]3CC[C@]12C,–,–,–,–,–,–,IC50 [6]: 11.7 µM; IC50 [8]: > 100 µM
5.07,4.09,2.63,4.76,1.44,6.1,4.85,3.46,4.22,4.37,4.27,–,–,4,CC(C)CCC[C@@H](C)[C@H]1CC[C@H]2[C@@H]3CC(=O)N4C(=O)C=CCC[C@]4(C)[C@H]3CC[C@]12C,2.95,> 25,4.46,6.05,3.46,0.84,GI50 (OVCAR-8 [14]): 1.97 µM
